Assay results taken from ChEMBL document CHEMBL3108778, “Structure-activity relationships of synthetic cordycepin analogues as experimental therapeutics for African trypanosomiasis” (J Med Chem, 2013).
Each block holds one compound with its values, some of them ahead of it. The source made the active and inactive calls. The calls are words filed in the database; no cut-off is given here.

What was measured:
[1] = system: Trypanosoma brucei brucei; assay: Trypanocidal activity against bloodstream stage of Trypanosoma brucei brucei AnTat1.1E after 72 hrs by WST-1 assay; assay type: functional, organism-based
Procedure, shortened: (§1)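 Bloodstream trypanosomes (6000/well) in log phase were treated in IMDM with 10% FCS for 72 h at 37 °C, 5% CO₂. Compounds were 11-step serial dilutions from DMSO stocks, final DMSO at most 0.25%. Controls were DMSO and 10 μM 3′-deoxyadenosine. Where stated, 1.5 μM deoxycoformycin was co-added. Readout was WST-1 for 2 h, A450. EC50 came from variable-slope nonlinear regression.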

[2] = Displacement of [2,8-3H]-adenosine from Trypanosoma brucei AT1/P2 expressed in bloodstream stage of Trypanosoma brucei brucei B48
Procedure, shortened: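 Bloodstream T. b. brucei B48 clone with endogenous TbAT1 deleted and TbAT1 overexpressed. Cells were incubated 20 s with 0.05 μM [2,8-³H]adenosine plus competitor (typically 10 nM–100 μM). Uptake was stopped with ice-cold 1 mM adenosine and centrifugation through oil. Ki came from competition curves, triplicates on at least three occasions.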

[3] = system: L929; assay: Cytotoxicity against mouse L929 cells assessed as cell viability after 72 hrs by WST-1 assay; assay type: cell-based; details: L929, 72 h
Procedure, shortened: (§2)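 MOLT4 (10⁴/well) or L929 (5 × 10³/well) cells were kept in RPMI with 10% FCS and exposed to serial dilutions for 72 h at 37 °C, 5% CO₂. Final DMSO was at most 0.25%. Where stated, 1.5 μM deoxycoformycin was co-added. WST-1 was added for 2 h and A450 read. EC50 came from variable-slope nonlinear fits; triplicate cultures.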

[4] = system: Trypanosoma brucei brucei; assay: Trypanocidal activity against bloodstream stage of Trypanosoma brucei brucei AnTat1.1E after 72 hrs by WST-1 assay in presence of deoxycoformycin; assay type: functional, organism-based; procedure, shortened: as §1
[5] = system: Trypanosoma brucei brucei; assay: Trypanocidal activity against bloodstream stage of Trypanosoma brucei brucei AnTat1.1E infected in C57BL6J (B6) mouse assessed as reduction of parasitemia at 4 mg/kg, ip qd administered for 10 days measured after 18 days; assay type: functional, organism-based; set-up: dose 4 mg/kg
Procedure, shortened: (§3)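 Mice were infected ip with T. b. brucei AnTat1.1E and treated ip once daily starting 2 h later. Where stated, 0.2 mg/kg deoxycoformycin was co-given. Vehicle was PBS with 1.25% final DMSO. Parasitemia and weight were recorded every other day, then twice weekly after 30 days. At least six mice per group.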

[6] = system: Trypanosoma brucei brucei; assay: Trypanocidal activity against bloodstream stage of Trypanosoma brucei brucei AnTat1.1E infected in C57BL6J (B6) mouse assessed as reduction of parasitemia at 4 mg/kg, ip qd administered for 3 days measured after 40 days in presence of deoxycoformycin; assay type: functional, organism-based; set-up: dose 4 mg/kg; procedure, shortened: as §3
[7] = system: Trypanosoma brucei brucei; assay: Trypanocidal activity against bloodstream stage of Trypanosoma brucei brucei AnTat1.1E infected in C57BL6J (B6) mouse assessed as reduction of parasitemia at 4 mg/kg, ip qd administered for 10 days measured after 19 to 30 days; assay type: functional, organism-based; set-up: dose 4 mg/kg; procedure, shortened: as §3
[8] = system: Trypanosoma brucei; assay: Trypanocidal activity against Trypanosoma brucei; assay type: functional, organism-based; procedure, shortened: as §1
[9] = system: Trypanosoma brucei; assay: Trypanocidal activity against bloodstream stage of Trypanosoma brucei after 72 hrs by WST-1 assay; assay type: functional, organism-based; procedure, shortened: as §1
[10] = system: Trypanosoma brucei; assay: Trypanocidal activity against bloodstream stage of Trypanosoma brucei after 72 hrs by WST-1 assay in presence of deoxycoformycin; assay type: functional, organism-based; procedure, shortened: as §1
[11] = system: MOLT-4; assay: Cytotoxicity against human MOLT4 cells assessed as cell viability after 72 hrs by WST-1 assay; assay type: cell-based; details: MOLT-4, 72 h; procedure, shortened: as §2
[12] = system: Trypanosoma brucei brucei; assay: Trypanocidal activity against bloodstream stage of Trypanosoma brucei brucei AnTat1.1E infected in C57BL6J (B6) mouse assessed as reduction of parasitemia at 2 mg/kg, ip qd administered for 3 days measured after 40 days in presence of deoxycoformycin; assay type: functional, organism-based; set-up: dose 2 mg/kg; procedure, shortened: as §3
[13] = system: Trypanosoma brucei brucei; assay: Trypanocidal activity against bloodstream stage of Trypanosoma brucei brucei AnTat1.1E after 72 hrs by WST-1 assay in presence of adenosine kinase inhibitor ABT702; assay type: functional, organism-based
[14] = system: Trypanosoma brucei brucei; assay: Trypanocidal activity against bloodstream stage of Trypanosoma brucei brucei AnTat1.1E infected in C57BL6J (B6) mouse assessed as reduction of parasitemia at 2 mg/kg, ip qd measured after 30 days; assay type: functional, organism-based; set-up: dose 2 mg/kg; procedure, shortened: as §3
[15] = system: MOLT-4; assay: Cytotoxicity against human MOLT4 cells assessed as cell viability after 72 hrs by WST-1 assay in presence of deoxycoformycin; assay type: cell-based; details: MOLT-4, 72 h; procedure, shortened: as §2
[16] = system: Trypanosoma brucei brucei; assay: Trypanocidal activity against bloodstream stage of Trypanosoma brucei brucei AnTat1.1E infected in acute C57BL6J (B6) mouse HAT model assessed as reduction of parasitemia at 30 mg/kg, po qd administered for 6 days measured after 90 days; assay type: functional, organism-based; set-up: dose 30 mg/kg
[17] = Apparent permeability across apical to basolateral side in human Caco2 cells at 10 uM by LC-MS/MS analysis; assay type: ADME, cell-based; details: Caco-2
Procedure, shortened: (§4)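 Caco-2 monolayers (passage 94–105) were used on day 21 on permeable filters. Transport was run in both directions at pH 7.4 on both sides, 37 °C, 500 rpm stirring. The receiver side was sampled at 15, 30 and 60 min, the donor side at 60 min for mass balance. Mannitol served as integrity marker. LC-MS/MS used a 10–1000 nM external standard curve.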

[18] = Metabolic stability in human plasma at 10 uM measured over 4 hrs by LC-MS/MS analysis; assay type: ADME, cell-free; details: read-out: Stability
Procedure, shortened: (§5)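 Pooled human plasma (four donors) was spiked with 10 μM final compound. It was dialysed against isotonic phosphate buffer pH 7.4 for 4 h at 37 °C by rapid equilibrium dialysis. A separate sealed plasma sample was held 4 h at 37 °C for stability. Samples were methanol-precipitated and quantified by LC-MS/MS.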

[19] = Metabolic stability in CD-1 mouse liver microsomes at 1 uM by LC-MS/MS analysis; assay type: ADME, Microsome
Procedure, shortened: (§6)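 Pooled human or male CD-1 mouse liver microsomes (0.5 mg/mL) were incubated with 1 μM compound in 0.1 M phosphate pH 7.4, started with 1 mM NADPH. Sampling was at 0, 5, 15 and 40 min, quenched with cold acetonitrile containing warfarin internal standard. Analysis was LC-MS/MS on a relative basis; intrinsic clearance by the well-stirred model. Midazolam and dextromethorphan were CYP controls.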

[20] = system: Trypanosoma brucei brucei; assay: Trypanocidal activity against bloodstream stage of Trypanosoma brucei brucei AnTat1.1E infected in acute C57BL6J (B6) mouse HAT model assessed as day of parasitemia relapse at 5 mg/kg, po qd administered for 5 days in presence of deoxycoformycin; assay type: functional
[21] = Apparent permeability across apical to basolateral side in human Caco2 cells assessed as compound recovery at 10 uM by LC-MS/MS analysis; assay type: ADME, cell-based; details: Caco-2, read-out: Papp; procedure, shortened: as §4
[22] = system: Liver microsome; assay: Metabolic stability in human liver microsomes at 1 uM by LC-MS/MS analysis; assay type: ADME; procedure, shortened: as §6
[23] = Tmax in C57BL/6 mouse at 25 mg/kg, po and ip; assay type: ADME, organism-based; set-up: dose 25 mg/kg, route oral; details: in vivo
[24] = Fraction unbound in human plasma at 10 uM after 4 hrs by equilibrium dialysis method; assay type: ADME, cell-free; procedure, shortened: as §5
[25] = Apparent terminal half life in C57BL/6 mouse at 25 mg/kg, po; assay type: ADME, organism-based; set-up: dose 25 mg/kg, route oral; details: in vivo, read-out: betat1/2(app) (converted)
[26] = Cmax in C57BL/6 mouse at 25 mg/kg, ip; assay type: ADME, organism-based; set-up: dose 25 mg/kg, route intraperitoneal; details: in vivo
[27] = Apparent permeability across basolateral to apical side in human Caco2 cells assessed as compound recovery at 10 uM by LC-MS/MS analysis; assay type: ADME, cell-based; details: Caco-2, read-out: Papp; procedure, shortened: as §4
[28] = Apparent initial half life in C57BL/6 mouse at 25 mg/kg, po; assay type: ADME, organism-based; set-up: dose 25 mg/kg, route oral; details: in vivo, read-out: alphat1/2(app) (converted)
[29] = Cmax in C57BL/6 mouse at 25 mg/kg, po; assay type: ADME, organism-based; set-up: dose 25 mg/kg, route oral; details: in vivo
[30] = Apparent permeability across basolateral to apical side in human Caco2 cells at 10 uM by LC-MS/MS analysis; assay type: ADME, cell-based; details: Caco-2; procedure, shortened: as §4
[31] = system: Trypanosoma brucei brucei; assay: Trypanocidal activity against bloodstream stage of Trypanosoma brucei brucei AnTat1.1E infected in acute C57BL6J (B6) mouse HAT model assessed as day of parasitemia relapse at 5 mg/kg, po qd administered for 5 days; assay type: functional
[32] = system: Trypanosoma brucei brucei; assay: Trypanocidal activity against bloodstream stage of Trypanosoma brucei brucei AnTat1.1E infected in acute C57BL6J (B6) mouse HAT model assessed as day of parasitemia relapse at 1 mg/kg, po bid administered for 5 days; assay type: functional
[33] = system: Trypanosoma brucei brucei; assay: Trypanocidal activity against bloodstream stage of Trypanosoma brucei brucei AnTat1.1E infected in acute C57BL6J (B6) mouse HAT model assessed as day of parasitemia relapse at 15 mg/kg, po qd administered for 5 days; assay type: functional
[34] = Apparent terminal half life in C57BL/6 mouse at 25 mg/kg, ip; assay type: ADME, organism-based; set-up: dose 25 mg/kg, route intraperitoneal; details: in vivo, read-out: betat1/2(app) (converted)
[35] = Apparent initial half life in C57BL/6 mouse at 25 mg/kg, ip; assay type: ADME, organism-based; set-up: dose 25 mg/kg, route intraperitoneal; details: in vivo, read-out: alphat1/2(app) (converted)
[36] = system: Caco-2; assay: Efflux ratio of apparent permeability across basolateral to apical side over apical to basolateral side in human Caco2 cells at 10 uM by LC-MS/MS analysis; details: caco-2, 10 µM

Ki [2]: 3.97 µM
Compound: Nc1nc(Cl)nc2c1ncn2[C@@H]1O[C@H](CO)C[C@H]1O
IC50 ([1]; read-out: IC50): > 50 µM

Ki [2]: 2.6 µM
Compound: Nc1[nH]c(Cl)nc2ncnc1-2

Compound: Nc1nc(NCCO)nc2c1ncn2[C@@H]1O[C@H](CO)C[C@H]1O
IC50 ([1]; read-out: IC50): > 50 µM

Compound: CCCCCCCC(=O)Nc1ncnc2c1ncn2[C@@H]1O[C@H](CO)C[C@H]1O
IC50 [3]: 18.6 µM
IC50 ([1]; read-out: IC50(app)): 0.028 µM
IC50 [4]: 0.001 µM
Activity [5]: Active
Activity [6]: Active
Activity [7]: inactive

Ki [2]: 9.65 µM
Compound: Nc1nc(Cl)nc2c1ncn2[C@@H]1O[C@H](CO)[C@@H](O)[C@H]1O

Ki [2]: 0.18 µM
Compound: Nc1ncnc2c1ncn2[C@@H]1O[C@H](CO)C[C@H]1O [CORDYCEPIN]
IC50 [8]: 0.032 µM
IC50 [9]: 0.042 µM
IC50 [10]: 0.0012 µM
IC50 [3]: 28.7 µM
IC50 ([1]; read-out: IC50): 0.03 µM
IC50 [11]: ≥ 100 µM
Activity [12]: Active
Activity [13]: inactive
Activity [14]: inactive
IC50 [15]: 0.1 µM

Papp A→B at 10 µM [17]: 3 ×10⁻⁶ cm/s
remaining at 4 h, 10 µM [18]: 98%
Stability [19]: Stable
recovery at 10 µM [21]: 102%
Stability [22]: Stable
Tmax [23]: 30 min
fraction unbound at 4 h, 10 µM [24]: 1
half-life [25]: 408 min
Cmax [26]: 9.17 µM
recovery at 10 µM [27]: 104%
half-life [28]: 54 min
Cmax [29]: 4 µM
Papp B→A at 10 µM [30]: 1.4 ×10⁻⁶ cm/s
Ki [2]: 0.96 µM
half-life [34]: 366 min
half-life [35]: 36 min
Ratio [36]: 0.5
Compound: Nc1nc(F)nc2c1ncn2[C@@H]1O[C@H](CO)C[C@H]1O
Activity [16]: Active
Time [20]: 5 days
IC50 [9]: 0.176 µM
IC50 [10]: 0.17 µM
IC50 ([1]; read-out: IC50): 0.17 µM
Time [31]: 7 days
IC50 [11]: 2.44 µM
Time [32]: 2 days
Activity [13]: inactive
Time [33]: 7 days
IC50 [15]: 2.13 µM

Ki [2]: 0.9 µM
Compound: Nc1nc(F)nc2nc[nH]c12
IC50 ([1]; read-out: IC50): > 100 µM

Compound: Nc1nc(F)nc2c1ncn2[C@@H]1O[C@H](CO)C[C@@H]1O
IC50 ([1]; read-out: IC50): > 100 µM

Ki [2]: 0.28 µM
Compound: Nc1[nH]cnc2ncnc1-2 [ADENINE]

Compound: Nc1ncnc2c1ncn2[C@@H]1O[C@H](CO)[C@@H](O)[C@@H]1O [VIDARABINE]
IC50 ([1]; read-out: IC50): > 100 µM

Compound: Nc1ncnc2c1ncn2[C@@H]1O[C@H](CO)[C@H]2O[C@H]21
IC50 ([1]; read-out: IC50): > 100 µM

Compound: Nc1nc(F)nc2c1ncn2[C@@H]1O[C@H](CO)[C@@H](O)[C@H]1O
IC50 ([1]; read-out: IC50): > 100 µM
Ki [2]: 2.71 µM

Compound: OC[C@H]1O[C@@H](n2cnc3cncnc32)[C@H](O)[C@@H]1O [NEBULARINE]
IC50 [3]: 2.37 µM
IC50 ([1]; read-out: IC50): 1.15 µM

Compound: OC[C@@H]1C[C@@H](O)[C@H](n2cnc3cncnc32)O1
IC50 [3]: > 100 µM
IC50 ([1]; read-out: IC50): 8.79 µM
